SENP8 block-1: SENP8 (human) protease inhibition; recombinant SENP8, Nedd8 substrate fluorescence; inhibition, % at 20 µM; actives 0.64% (n = 360,000); AID 602440; in the data active = inhibition mostly above about 40%, no sharp cut-off; inactive = mostly below about 27%
Target sequence (Q96LD8 whole entry, looked up): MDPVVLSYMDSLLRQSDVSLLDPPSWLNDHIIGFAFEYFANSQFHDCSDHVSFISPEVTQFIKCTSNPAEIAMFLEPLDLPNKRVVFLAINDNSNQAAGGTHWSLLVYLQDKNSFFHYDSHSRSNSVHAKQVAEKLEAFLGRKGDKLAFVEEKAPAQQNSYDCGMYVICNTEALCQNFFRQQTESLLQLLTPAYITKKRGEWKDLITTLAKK
SENP8 block-2: SENP8 protease inhibition | Q96LD8 | purified SENP8, Z-RLRGG-aminoluciferin cleavage, luminescence | inhibition, % at 10 µM | actives 1.2% (n = 330,000); in the data active = inhibition above about 50%
Platelet DG rel: platelet dense granule release activity | human platelet-rich plasma, SFLLRN dense granule ATP release, luminescence | inhibition, %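 (compounds screened at 7.5 µM in platelet-rich plasma)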 | actives 0.22% (n = 300,000) | AID 1663;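 active = mean replicate score, as percent of positive control, at or above 50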
SENP7 block: SENP7 protease inhibition; Q9BQF6; actives 1.5% (n = 330,000); recombinant SENP7, Z-RLRGG-aminoluciferin luminescence, 40 min; inhibition, % at 5 µM; AID 434973;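 active = inhibition above about 50% at the single test dose, limit read from the data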
SENP6 block: inhibitors of human SENP6 protease. actives 1.8% (n = 330,000). Q9GZR1. Recombinant SENP6 catalytic domain, aminoluciferin luminescence. inhibition, % at 10 µM;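 active = inhibition above about 50% at the single tested dose, limit read from the data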
SENP1 inh: SENP1 (human) catalytic domain inhibition. inhibition, % at 10 µM. Q9P0U3. AID 624204. actives 0.21% (n = 360,000). recombinant SENP1 catalytic domain, CyPet-SUMO1-YPet FRET cleavage;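 active = inhibition at least 30% at 10 µM, raw YFP signal under a set limit, fluorescence ratio 0.5 to 1.5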
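Material: hSENP1 catalytic domain, recombinant; medium: Tris pH 8 with BME, BSA, NP40 and catalase; compound: single concentration of 10 µM compound, 0.5% DMSO final; technique: FRET read of cyan and yellow fluorescence; timing: 50 min enzyme reaction, room temperature, light-protected; reagent: SFCypet-SUMO1-SFYpet substrate at 25 nM; control set: no-enzyme low, enzyme-DMSO high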
SENP8 conf: human SENP8 inhibition, confirmed; shares compounds with SENP7 block; Recombinant SENP8, Z-RLRGG-aminoluciferin luminescence, 60 min; inhibition, % at 12.5 µM; actives 40% (n = 6,200); AID 488912;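 active = mean inhibition across replicates above about 50%, limit read from the data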
SENP6 conf: confirmation of human SENP6 protease inhibitors | recombinant SENP6, Z-RLRGG-aminoluciferin luminescence | actives 58% (n = 6,200) | inhibition, % at 12.5 µM | AID 488915 | shares compounds with SENP7 block
SENP7 conf: human SENP7 inhibition, confirmed. shares compounds with SENP7 block. recombinant SENP7, Z-RLRGG-aminoluciferin luminescence, 40 min. inhibition, % at 12.5 µM. actives 69% (n = 6,200). AID 488917
Casp3 SENP sel: selectivity test for SENP inhibitors: human caspase-3 inhibition | AID 488918 | actives 60% (n = 6,200) | inhibition, % at 12.5 µM | purified caspase-3, Z-DEVD-aminoluciferin luminescence, 60 min | shares compounds with SENP7 block;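 active = mean inhibition above about 50%, limit read from the data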
Target sequence (P42574 28-227 limits assumed): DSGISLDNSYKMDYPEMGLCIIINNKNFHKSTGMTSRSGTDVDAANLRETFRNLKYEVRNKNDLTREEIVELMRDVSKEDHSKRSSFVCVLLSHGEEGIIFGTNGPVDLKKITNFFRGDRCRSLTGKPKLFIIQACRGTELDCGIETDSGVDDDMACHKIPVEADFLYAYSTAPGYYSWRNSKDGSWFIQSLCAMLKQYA
SENP luc ctr: counter-screen for SENP inhibitors: luminescence interference | Pre-incubated SENP8/Z-RLRGG-aminoluciferin, luciferase luminescence interference | shares compounds with SENP7 block | AID 488919 | inhibition, % at 12.5 µM | actives 39% (n = 6,200);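 active = mean inhibition above about 50% when retested at one dose, limit read from the data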
Each line names hits and unclear results; the compound was inactive in the other large screens (follow-up assays come after a bar, where shown). Rows were chosen to be rich in hits. Some 2.6% of all compounds tested hit in one or more screens of this group.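 Rule for the calls, unless noted: active = mean inhibition above about 50% in the one-dose retest (limit read from the data); inactive = the rest.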

Cn1c(CSc2nc3ccccc3s2)nnc1SCC(=O)NCCN1CCOCC1	SENP7 block 75.6 | SENP8 conf inactive | SENP6 conf inactive | SENP7 conf inactive | Casp3 SENP sel inactive | SENP luc ctr inactive
Cn1c(=O)n(C)c2cc(S(=O)(=O)Nc3cc(Cl)ccc3O)ccc21	none
Cc1ccc(NC(=O)CN2C(=O)COc3ccc(S(=O)(=O)N4CCOCC4)cc32)cc1N(C)C	none
Nc1nc(CN2CCc3ccccc3C2)nc(Nc2ccccc2)n1	none
O=C(COC(=O)c1ccccc1OCc1ccccc1Cl)NCC1CCCO1 (stereo not given)	none (no result: Platelet DG rel)
CCCCCCCCOc1ccc(C(=O)O)cc1	none (no result: Platelet DG rel)
O=C(O)c1ccc(N/N=C/c2ccc(OC(=O)c3cccc(Cl)c3)cc2)cc1	SENP8 block-2 79.7 | SENP8 conf inactive | SENP6 conf inactive | SENP7 conf inactive | Casp3 SENP sel inactive | SENP luc ctr inactive
CC(=O)Nc1cc2c(cc1[N+](=O)[O-])-c1ccccc1C2=NO	none (no result: SENP8 block-2, Platelet DG rel, SENP7 block, SENP6 block)
COc1ccc(C2SCC(=O)N2CC23CC4CC(CC(C4)C2)C3)cc1 (stereo not given)	none
Oc1cc2c(cc1C(c1ccc(Br)cc1)N1CCCC1)OCO2 (stereo not given)	none (no result: Platelet DG rel)
CCOC(=O)CC(=O)CSc1nc2ccc(C)cc2cc1C#N	none (no result: Platelet DG rel)
c1ccc(-c2ccccc2-c2nc(-c3cccnc3)no2)cc1	none (no result: Platelet DG rel)
CCOC(=O)[C@]12CCC=C1N(Cc1ccc(Cl)cc1Cl)C(=O)[C@H](CC(=O)NCC13CC4CC(CC(C4)C1)C3)C2	none (no result: SENP8 block-2, Platelet DG rel, SENP7 block, SENP6 block)
COc1cc(/C=C/[N+](=O)[O-])ccc1OCc1cccc(C(=O)O)c1	SENP6 block 51 (no result: SENP8 block-1, SENP1 inh) | SENP8 conf 57 | SENP6 conf inactive | SENP7 conf inactive | Casp3 SENP sel inactive | SENP luc ctr 64
O=C(O)c1ccc(N/N=C/C(Br)=C/c2ccccc2)cc1	SENP8 block-2 96, SENP7 block 83, SENP6 block 101 | SENP8 conf 99 | SENP6 conf 100 | SENP7 conf 103 | Casp3 SENP sel 85 | SENP luc ctr 96
COc1ccc(/C=N/NC(=O)c2ccncc2)cc1[N+](=O)[O-]	none
O=C1OC2(O)C3C4C=CC(C4)C3C(=O)N2c2ccccc21 (stereo not given)	none
O=C(Nc1ccc2[nH]c(=S)sc2c1)Nc1ccccc1F	SENP8 block-2 95, SENP7 block 99, SENP6 block 97 | SENP8 conf 99 | SENP6 conf 100 | SENP7 conf 104 | Casp3 SENP sel 98 | SENP luc ctr 90
COc1ccc2nc(-c3cccc(N)c3)[nH]c2c1	SENP8 block-2 58.5, SENP7 block 82.1, SENP6 block 77.2 | SENP8 conf 69.8 | SENP6 conf 70.7 | SENP7 conf 93.6 | Casp3 SENP sel 87.7 | SENP luc ctr 67.1
CN(CC1CCOCC1)C(=O)CC1C(=O)NCCN1CC(c1ccccc1)c1ccccc1 (stereo not given)	none
c1ccc2c(-c3nc(-c4ccncc4)no3)cccc2c1	none
COc1ccc(CC(N)c2csc(NC(=O)c3cc(C(C)(C)C)nn3Cc3ccccc3)n2)cc1 (stereo not given)	none (no result: SENP8 block-2, Platelet DG rel, SENP7 block, SENP6 block)
COc1ccc(OCc2cccc(C(=O)O)c2)cc1	SENP8 block-2 97, SENP7 block 100, SENP6 block 98 | SENP8 conf 100 | SENP6 conf 101 | SENP7 conf 103 | Casp3 SENP sel 99 | SENP luc ctr 99
c1ccc2sc(-c3ccncc3)nc2c1	SENP7 block 67, SENP6 block 68 | SENP8 conf inactive | SENP6 conf 55 | SENP7 conf 83 | Casp3 SENP sel 80 | SENP luc ctr inactive
